Data on 23 compounds can be found in ChEMBL document CHEMBL2331135, “New selective carbonic anhydrase IX inhibitors: synthesis and pharmacological evaluation of diarylpyrazole-benzenesulfonamides” (Bioorg Med Chem, 2013).

Structures are written as SMILES. Calls of active or inactive are those of the source. The rule behind the calls is not given here. Where only a bound is given, the exact number is not on record here.

The target of one test is Carbonic anhydrase 9 (Homo sapiens, UniProt Q16790). The test can be described thus: Inhibition of human carbonic anhydrase 9 preincubated for 10 mins by CO2 hydration stopped-flow assay.
For test [1], the system named is MDA-MB-231. The test can be described thus: Ratio of IC50 for human MDA-MB-231 cells under hypoxic condition to IC50 for human MDA-MB-231 cells under normoxic condition. In kind it is functional.
The species entered for test [2] is Homo sapiens. The test is described as follows: Selectivity ratio of Ki for human carbonic anhydrase 1 to Ki for human carbonic anhydrase 9. A digest of the protocol: (§1)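 Stopped-flow CO2 hydration assay using 0.2 mM phenol red read at 557 nm, in 10 mM Hepes pH 7.5 with 0.1 M Na2SO4. Substrate was CO2-saturated water at 25 °C. Enzyme and inhibitor were preincubated 10 min at room temperature, testing at least seven inhibitor concentrations, with dilutions going down to 0.01 nM. Ki came from Lineweaver-Burk plots, triplicates averaged. The ratios are hCA I or hCA II Ki divided by hCA IX Ki.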

The species named for test [3] is Homo sapiens. The test is described as follows: Selectivity ratio of Ki for human carbonic anhydrase 2 to Ki for human carbonic anhydrase 9. In outline: as §1
The target of the next test is Carbonic anhydrase 2 (Homo sapiens, UniProt P00918). The test can be described thus: Inhibition of human carbonic anhydrase 2 preincubated for 10 mins by CO2 hydration stopped-flow assay.
The target of a further test is Carbonic anhydrase 1 (Homo sapiens, UniProt P00915). The test is described as follows: Inhibition of human carbonic anhydrase 1 preincubated for 10 mins by CO2 hydration stopped-flow assay.
Sequence of Carbonic anhydrase 1 (P00915 whole entry): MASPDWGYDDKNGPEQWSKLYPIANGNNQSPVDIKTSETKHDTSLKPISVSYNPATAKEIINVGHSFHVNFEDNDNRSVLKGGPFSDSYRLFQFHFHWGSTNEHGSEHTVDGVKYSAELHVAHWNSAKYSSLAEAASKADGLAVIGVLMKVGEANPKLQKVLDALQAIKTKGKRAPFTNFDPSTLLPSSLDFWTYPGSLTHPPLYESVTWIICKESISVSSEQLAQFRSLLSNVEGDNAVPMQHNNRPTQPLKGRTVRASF
For test [4], the system named is MDA-MB-231. The test can be described thus: Cytotoxicity against human MDA-MB-231 cells after 72 hrs by MTS assay. The note with it: MDA-MB-231, 72 h. For orientation: Formazan colour is commonly taken as a measure of viable cells.
In test [5] the test system is MDA-MB-231. The test can be described thus: Potentiation of doxorubicin-induced cytotoxicity against human MDA-MB-231 cells under normoxic condition at 1 uM after 72 hrs by MTS assay. In kind it is functional, cell-based.
Test [6] relates to MDA-MB-231. The test is described as follows: Potentiation of doxorubicin-induced cytotoxicity against human MDA-MB-231 cells under hypoxic condition at 1 uM after 72 hrs by MTS assay. In kind it is functional, cell-based. A digest of the protocol: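 MDA-MB-231 cells (2×10^3 per well) were seeded in DMEM with 10% FCS, buffered with 22.3 mM bicarbonate, and moved to hypoxia (1% O2, 5% CO2, N2 balance). Cells were then held 72 h at 37 °C under hypoxia. Read-out was MTS, 1 h, A492. IC50 is the doxorubicin concentration giving 50% absorbance reduction. Data come from three independent experiments, six wells each.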

A word on the Ki: it is the equilibrium dissociation constant of an inhibitor or competing ligand from its target. Read a low Ki as tighter binding. As to `NS(=O)(=O)c1ccc(-n2nc(CO)cc2-c2ccccc2)cc1`, the Ki at Carbonic anhydrase 9 was 0.027 µM.

For `COc1ccc2cc(-c3nn(-c4ccc(S(N)(=O)=O)cc4)cc3CO)ccc2c1`, affinity at Carbonic anhydrase 9 was put at a Ki of 0.048 µM.

For the compound `COc1cccc2c1C(=O)c1c(O)c3c(c(O)c1C2=O)C[C@@](O)(C(=O)CO)C[C@@H]3O[C@H]1C[C@H](N)[C@H](O)[C@H](C)O1` [DOXORUBICIN], the “Ratio IC50” value in the test with MDA-MB-231 [1] worked out at 3.

As for `NS(=O)(=O)c1ccc(-n2nc(CO)cc2-c2ccc(-c3ccccc3)cc2)cc1`, the Ki at Carbonic anhydrase 9 was found to be 0.027 µM.

Consider `COc1ccc2cc(-c3cc(CO)nn3-c3ccc(S(N)(=O)=O)cc3)ccc2c1Br`, for which the affinity on Carbonic anhydrase 9 corresponds to a Ki of 0.03 µM.

Regarding `Cc1ccc(-c2cc(CO)nn2-c2ccc(S(N)(=O)=O)cc2)cc1`, the Ratio Ki in the test listed under Homo sapiens [2] amounted to 69; in the test listed under Homo sapiens [3], 8. The results for the Ki at Carbonic anhydrase 2 and at Carbonic anhydrase 1 were 0.176 µM and 1.51 µM, respectively.

At Carbonic anhydrase 9, `COc1cccc(-c2cc(CO)nn2-c2ccc(S(N)(=O)=O)cc2)c1` gave a Ki of 0.026 µM.

On Carbonic anhydrase 9, `NS(=O)(=O)c1ccc(-n2nc(-c3ccccc3)cc2CO)cc1` returned a Ki of 0.157 µM.

Compound `NS(=O)(=O)c1ccc(-n2nc(CO)cc2-c2cccnc2)cc1` gave a Ki at Carbonic anhydrase 9 of 0.013 µM.

With `N#Cc1ccc(-c2cc(CO)nn2-c2ccc(S(N)(=O)=O)cc2)cc1`, on Carbonic anhydrase 9, the Ki is 0.027 µM.

For orientation: IC50 means the concentration at which inhibition is half-maximal. On to `COc1ccc2cc(-c3cc(CO)nn3-c3ccc(S(N)(=O)=O)cc3)ccc2c1`, for which the IC50 in the test with MDA-MB-231 [4] was over 50 µM. Also, the outcome in the test on MDA-MB-231 [5] was inactive. In addition, at Carbonic anhydrase 9, the Ki stood at 0.019 µM.

In turn, `COc1ccc2cc(-c3cc(CO)nn3-c3cccc(S(N)(=O)=O)c3)ccc2c1` registered a Ki at Carbonic anhydrase 9 of 0.029 µM.

Compound `NS(=O)(=O)c1ccc(-n2cc(CO)c(-c3ccc4ccccc4c3)n2)cc1` gave a Ki on Carbonic anhydrase 9 of 0.049 µM.

Turning to `NS(=O)(=O)c1ccc(-n2nc(-c3ccc4ccccc4c3)cc2CO)cc1`, the Ki at Carbonic anhydrase 9 came to 0.021 µM.

In the case of `NS(=O)(=O)c1ccc(-n2nc(CO)cc2-c2ccc3c(ccc4ccccc43)c2)cc1`, the Ratio Ki in the test filed under Homo sapiens [2] and in the test filed under Homo sapiens [3] was over 5 throughout. Moreover, the Ki on Carbonic anhydrase 2 was over 10 µM; at Carbonic anhydrase 1 it was over 10 µM; on Carbonic anhydrase 9, 1.86 µM.

`NS(=O)(=O)c1ccc(-n2nc(CO)cc2-c2cccc3ccccc23)cc1` had an inhibition constant (Ki) on Carbonic anhydrase 9 of 0.254 µM.

On to `NS(=O)(=O)c1ccc(-n2nc(CCO)cc2-c2ccccc2)cc1`, for which, on Carbonic anhydrase 9, the affinity, expressed as Ki, was 0.023 µM.

For `NS(=O)(=O)c1ccc(-n2nc(CO)cc2-c2ccc(Br)cc2)cc1`, the result with MDA-MB-231 [6] was Active. The compound further returned an IC50 in the test on MDA-MB-231 [4] of over 50 µM. Also, in the test with MDA-MB-231 [5], the result was inactive. Moreover, the affinity on Carbonic anhydrase 9 corresponds to a Ki of 0.015 µM.

As to `COc1ccccc1-c1cc(CO)nn1-c1ccc(S(N)(=O)=O)cc1`, the affinity at Carbonic anhydrase 9, expressed as Ki, was 0.032 µM.

Regarding `NS(=O)(=O)c1ccc(-n2nc(CO)cc2-c2ccc3ccccc3c2)cc1`, the affinity at Carbonic anhydrase 9 corresponds to a Ki of 0.017 µM.

As for `NS(=O)(=O)c1cccc(-n2nc(CO)cc2-c2ccc3ccccc3c2)c1`, in the test with MDA-MB-231 [6], the result was Active. The IC50 in the test on MDA-MB-231 [4] was over 50 µM. For the same compound, in the test with MDA-MB-231 [5], the outcome was inactive. On Carbonic anhydrase 9, this compound returned a Ki of 0.019 µM.

On to `NS(=O)(=O)c1cccc(-n2nc(CO)cc2-c2ccccc2)c1`, for which the Ki on Carbonic anhydrase 9 is 0.031 µM.

On to `NS(=O)(=O)c1ccc(-n2cc(CO)c(-c3ccccc3)n2)cc1`, for which the inhibition constant (Ki) on Carbonic anhydrase 9 is 0.066 µM.
